High-throughput results deposited in PubChem BioAssay by several laboratories.
RGS16-Gao: modulators of RGS16 binding to Galphao, primary screen, biochemical, human proteins, multiplexed bead flow cytometry; Regulator of G-protein signaling 16 (Homo sapiens) + Guanine nucleotide-binding protein …; bead-based flow cytometry RGS16-Galphao binding, fluorescence; actives lie on both sides; binding response (% of control), % at 10 µM; 0.38% of 220,000 active; AID 1441, 2008;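 also: Galphao activated by GDP with aluminum fluoride before binding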
Target sequence (O15492 whole entry, looked up): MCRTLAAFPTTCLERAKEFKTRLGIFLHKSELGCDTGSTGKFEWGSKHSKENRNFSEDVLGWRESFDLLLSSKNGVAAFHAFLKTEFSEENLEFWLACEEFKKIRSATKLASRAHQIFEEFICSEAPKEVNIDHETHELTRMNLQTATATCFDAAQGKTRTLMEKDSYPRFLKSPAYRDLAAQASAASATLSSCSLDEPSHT
Target sequence (P09471 whole entry, looked up): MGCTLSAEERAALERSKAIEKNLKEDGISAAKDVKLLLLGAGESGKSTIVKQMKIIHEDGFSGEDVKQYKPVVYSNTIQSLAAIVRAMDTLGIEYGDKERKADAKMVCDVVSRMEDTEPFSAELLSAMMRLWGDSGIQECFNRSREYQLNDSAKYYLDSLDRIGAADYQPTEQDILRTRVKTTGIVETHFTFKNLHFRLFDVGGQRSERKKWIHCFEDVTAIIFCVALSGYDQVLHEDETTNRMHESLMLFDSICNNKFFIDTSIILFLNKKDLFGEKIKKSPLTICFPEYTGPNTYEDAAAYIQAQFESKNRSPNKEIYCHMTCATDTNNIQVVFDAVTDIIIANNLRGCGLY
RGS7-Gao: RGS7-Galphao binding modulators, primary screen, biochemical, multiplexed bead flow cytometry. Guanine nucleotide-binding protein G(o) subunit alpha (Homo sapiens), P09471. actives lie on both sides. binding response (% of control), % at 10 µM. 0.35% of 220,000 active; in the data active = binding response below about 49% or above about 150%; inconclusive = no clear call, values can overlap the other calls; inactive = in between;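 also: fluorescent Galphao held in activated GDP-AlF4 state binding bead-coupled RGS7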
Calb biofilm kill: clotrimazole potentiators killing C. albicans biofilm, primary screen, 4-compound mixtures. C. albicans biofilm persisters + clotrimazole, fluorescence viability; primary screen in compound mixtures of four per well. inhibition, % at 7.6 µM. AID 1242, 2008. 0.02% of 120,000 active;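 active = inhibition above 30.3% in the primary screen of four-compound pools, then above 30% when the compound was retested; inconclusive = passed the primary limit but could not be retested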;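 also: compounds exposed to preformed 24 h biofilms for 48 h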
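Test system: C. albicans CAF4-2 wild-type biofilms; buffer or medium: RPMI/MOPS medium, pH 7.0; schedule: 24 h biofilm formation, then 48 h compound exposure, 37 °C; detection: Alamar Blue fluorescence; measure: percent inhibition of biofilm viability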
RGS8-Gao: RGS8-Galphao binding modulators, primary screen, biochemical, multiplexed bead flow cytometry | Guanine nucleotide-binding protein G(o) subunit alpha (Homo sapiens), P09471 | actives lie on both sides | response (percent of control binding), % at 10 µM | 0.34% of 220,000 active; in the data active = response below about 60% or above about 140%; inactive = in between;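 also: Galphao activated as the GDP aluminium fluoride complex binding bead-coupled RGS8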
RGS4-Gao reg: modulators of RGS4 binding to Galphao, primary screen, biochemical, multiplexed bead flow cytometry | Guanine nucleotide-binding protein G(o) subunit alpha (Homo sapiens), P09471 | actives lie on both sides | binding response (% of control), % at 10 µM | 0.33% of 220,000 active | AID 1415, 2008; in the data active = binding response below about 49% or above about 150%; inactive = in between;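 also: fluorescent Galphao activated with aluminum fluoride binding bead-coupled RGS4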
RGS4-Gao HTS: modulators of RGS–Galpha-o binding, primary screen, biochemical, multiplexed beads, flow cytometry, RGS4/7/8/16/19; RGS4–Galpha-o binding response, % at 10 µM; multiplexed bead flow cytometry; shares compounds with RGS16-Gao; 99% of 1,600 active; AID 1504, 2009;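 also: fluorescently labeled Galpha-o bound to GDP with aluminium fluoride binding biotinylated RGS beads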
Avidin counter: disruption of biotin probe capture by avidin, counter-screen for RGS protein interaction modulators, biochemical, flow cytometry, bead-based | streptavidin beads, fluorescein-biotin binding | inhibition, % at 10 µM | shares compounds with RGS16-Gao | 1,700 tested, under 10 active;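 active = inhibition above 50%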;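 also: median green fluorescence of gated singlet beads compared with DMSO control wells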
RGS8-Gao single: RGS8-Galphao binding modulators, confirmation, biochemical, multiplexed bead flow cytometry, single concentration; shares compounds with RGS16-Gao; AID 1836, 2009; bead-based flow cytometry RGS8-Galphao binding, fluorescence; actives lie on both sides; binding response (% of control), % at 10 µM; 3% of 1,700 active; in the data active = binding response below about 72% or above about 130%; inactive = in between;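 also: Galphao activated as GDP AlF4 complex before binding bead RGS8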
RGS7-Gao confirm: RGS7-Galphao binding modulators, confirmation, biochemical, multiplexed bead flow cytometry, single concentration. shares compounds with RGS16-Gao. bead-based flow cytometry RGS7-Galphao binding; actives lie on both sides. response (percent of control binding), % at 10 µM. 7.8% of 1,700 active. AID 1837, 2009; in the data active = response below about 75% or above about 130%; inactive = in between;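 also: fluorescent Galphao activated with GDP and aluminum fluoride binding bead-coupled RGS7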
RGS16-Gao conf: modulators of RGS16-Galphao protein binding, confirmation, biochemical, single concentration, multiplexed bead flow cytometry; shares compounds with RGS16-Gao; 4% of 1,700 active; AID 1838, 2009; response (% of control binding), % at 10 µM; bead-based flow cytometry; actives lie on both sides; in the data active = response below about 74% or above about 130%; inactive = in between;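 also: Galphao activated as the GDP aluminium fluoride complex binding bead-coupled RGS16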
RGS4-Gao confirm: modulators of RGS4-Galphao protein binding, confirmation, biochemical, single concentration, multiplexed bead flow cytometry | shares compounds with RGS16-Gao | actives lie on both sides | binding response (% of control), % at 10 µM | 4% of 1,700 active; in the data active = binding response below about 74% or above about 130%; inactive = in between
RGS19-Gao conf: regulators of RGS19-Galphao binding, confirmation, biochemical, single point, multiplexed bead flow cytometry; shares compounds with RGS16-Gao; response (percent of control binding), % at 10 µM; 5% of 1,700 active; bead-based flow cytometry RGS19-Galphao binding; actives lie on both sides; in the data active = response below about 50% or above about 160%; inactive = in between
Of the large screens only hits and unclear results are named; the others gave an inactive call (follow-up assays come after a bar, where shown); [ ] = another dose, or the depositor's remark. The list is not random: actives were taken first. Their share in the collection is about 0.74%. Unless noted, no rule for the calls is given here.

COc1ccc(C(=S)N2CCC(C(N)=O)CC2)cc1Br	RGS7-Gao inconclusive
CCOc1ccccc1N1CCN(C(=O)c2ccncc2)CC1	none (no result: Calb biofilm kill)
O=C(NCCC1=CCCCC1)c1ccc(Cl)cc1	none
CCN=c1scc(C)n1/N=C/c1ccc(O)c(O)c1O	RGS8-Gao 58.7 (no result: Calb biofilm kill) | RGS4-Gao HTS 80.3 | Avidin counter inactive | RGS8-Gao single 66.8 | RGS7-Gao confirm 63.8 | RGS16-Gao conf 63.6 | RGS4-Gao confirm inactive | RGS19-Gao conf 46.9
Cc1c(-c2n[nH]c(=S)n2-c2ccc(Br)cc2)nnn1-c1ccc(Cl)cc1	none (no result: RGS7-Gao) | Avidin counter inactive | RGS8-Gao single inactive | RGS7-Gao confirm inactive | RGS16-Gao conf inactive | RGS4-Gao confirm inactive | RGS19-Gao conf inactive
COc1ccc(CCNC(=O)c2cnn(-c3ccc(C)c(C)c3)c2NC(=O)c2ccco2)cc1OC	none (no result: RGS16-Gao, RGS7-Gao, Calb biofilm kill, RGS8-Gao, RGS4-Gao reg) | Avidin counter inactive | RGS8-Gao single inactive | RGS7-Gao confirm inactive | RGS16-Gao conf inactive | RGS4-Gao confirm inactive | RGS19-Gao conf inactive
CC(C)(C)OC(=O)N1CCC(c2cc(=O)n3[nH]c(-c4ccc(Cl)cc4)cc3n2)CC1	RGS7-Gao 44.4, RGS8-Gao 47.2, RGS4-Gao reg 32.5 (no result: Calb biofilm kill) | Avidin counter inactive | RGS8-Gao single inactive | RGS7-Gao confirm inactive | RGS16-Gao conf inactive | RGS4-Gao confirm inactive | RGS19-Gao conf inactive
NNc1nc2ccc(F)cc2s1	RGS16-Gao 0.3 | RGS4-Gao HTS 92 | Avidin counter inactive | RGS8-Gao single inactive | RGS7-Gao confirm inactive | RGS16-Gao conf inactive | RGS4-Gao confirm inactive | RGS19-Gao conf inactive
COC(=O)c1ccc2c(=O)[nH]c(CSc3nnc(C(F)(F)F)n3C)nc2c1	RGS16-Gao 16 | RGS4-Gao HTS 90 | Avidin counter inactive | RGS8-Gao single inactive | RGS7-Gao confirm inactive | RGS16-Gao conf inactive | RGS4-Gao confirm inactive | RGS19-Gao conf inactive
Cc1ccc(OC(=O)C23CC4CC(CC(C4)C2)C3)c(C)n1	RGS7-Gao 152[activator] | RGS4-Gao HTS 119 | Avidin counter inactive | RGS8-Gao single inactive | RGS7-Gao confirm inactive | RGS16-Gao conf inactive | RGS4-Gao confirm inactive | RGS19-Gao conf inactive
CNc1nc(NC#N)nc(SC)n1	RGS7-Gao inconclusive
CCc1cc(/C(Cc2ccccn2)=N\Nc2ccccc2)c(O)cc1O	none
O=C(NNC(=O)c1cc2cc(OC(F)(F)F)ccc2[nH]1)c1cccc(C(F)(F)F)c1	RGS7-Gao inconclusive
CCOc1ccccc1N1CCN(C(=O)c2ccc3[nH]c4c(c3c2)CCCC4)CC1	RGS16-Gao 24.4 | RGS4-Gao HTS 83.6 | Avidin counter inactive | RGS8-Gao single inactive | RGS7-Gao confirm inactive | RGS16-Gao conf inactive | RGS4-Gao confirm inactive | RGS19-Gao conf inactive
